This is an account of results in ChEMBL document CHEMBL4622989, “From Bacteria to Cancer: A Benzothiazole-Based DNA Gyrase B Inhibitor Redesigned for Hsp90 C-Terminal Inhibition” (ACS Med Chem Lett, 2020).

The EC50 is the midpoint of the concentration-response curve.

For data set [1], the system named is SK-BR-3. The data set can be described thus: Antiproliferative activity against human SKBR3 cells assessed as reduction in cell viability. The format is functional, cell-based.
Data set [2] deals with MCF7. The data set is described as follows: Antiproliferative activity against human MCF7 cells assessed as reduction in cell viability. It counts as functional, cell-based.
For data set [3], the target named is T1, Heat shock protein HSP90 (Homo sapiens, UniProt P07900+P08238). The data set can be described thus: Inhibition of HSP90 at C-terminus in human SKBR3 cell lysates at 0.5 to 5 times antiproliferative EC50 after 24 hrs by Western blot analysis. The conditions noted are these: SK-BR-3. It counts as cell-based. The method in brief:
(§1)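 SKBr3 breast cancer cells were treated for 24 h and then lysed. Hsp90-dependent client proteins and Hsp70 in the lysates were analysed by Western blot. Geldanamycin at 500 nM served as the reference treatment. Blot images were quantified.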
(In general: In western blotting, separated proteins are transferred to a membrane and probed.)

For data set [4], the target named is T1, Heat shock protein HSP90. The data set is described as follows: Inhibition of HSP90 at C-terminus in human SKBR3 cell lysates assessed as induction of Her2 protein degradation at 0.1 to 10 uM after 24 hrs by Western blot analysis. The format is cell-based. The conditions noted are these: SK-BR-3. In outline: as §1
Data set [5] has as its target T1, Heat shock protein HSP90. The data set can be described thus: Inhibition of HSP90 at C-terminus in human SKBR3 cell lysates assessed as induction of CDK4 protein degradation at 0.1 to 10 uM after 24 hrs by Western blot analysis. It counts as cell-based. The conditions noted are these: SK-BR-3. In outline: as §1
The target in data set [6] is T1, Heat shock protein HSP90. The data set can be described thus: Inhibition of HSP90 at N-terminus in human SKBR3 cell lysates assessed as induction of heat shock response by measuring increase in HSP70 protein level at 0.1 to 10 uM after 24 hrs by Western blot analysis. The format is cell-based. The conditions noted are these: sk-br-3, 24 h. In outline:
as §1

Data set [7] deals with T1, Heat shock protein HSP90. The data set can be described thus: Inhibition of HSP90 at C-terminus in human SKBR3 cell lysates assessed as induction of Raf1 protein degradation at 0.1 to 10 uM after 24 hrs by Western blot analysis. The format is cell-based. The conditions noted are these: SK-BR-3. The method in brief:
as §1

Data set [8] concerns the target T1, Heat shock protein HSP90. The data set can be described thus: Inhibition of HSP90 at C-terminus in human SKBR3 cell lysates assessed as induction of AKT protein degradation at 0.1 to 10 uM after 24 hrs by Western blot analysis. It counts as cell-based. The conditions noted are these: SK-BR-3. The method in brief: as §1

Activity calls are given as the source filed them. The rule behind the calls is not given here.

For `CC(=O)Nc1nc2ccc(NC(=O)c3cc(Br)c(Br)[nH]3)cc2s1`, the EC50 in data set [1] and in data set [2] was more than 50 µM each time.
Consider `CCOC(=O)C(=O)Nc1ccc2nc(NC(=O)c3ccc(OC)cc3)sc2c1`, for which the EC50 in data set [1] is 10.7 µM; in data set [2], more than 50 µM.
For `CCOC(=O)C(=O)Nc1nc2ccc(NC(=O)c3cc4ccccc4[nH]3)cc2s1`, in that order: 6.94 µM and 11.2 µM.
For `CCOC(=O)C(=O)Nc1ccc2nc(NC(=O)c3ccc4c(c3)OCO4)sc2c1` the same measures were more than 50 µM and more than 50 µM.
For `CCOC(=O)C(=O)Nc1ccc2nc(NC(=O)c3cc4ccc(OC)cc4[nH]3)sc2c1` the same measures were 6.7 µM and more than 50 µM.
On to `CCOC(=O)C(=O)Nc1ccc2nc(NC(=O)c3ncccn3)sc2c1`, for which the EC50 in data set [1] and in data set [2] was more than 50 µM each time.
For the compound `CCOC(=O)C(=O)Nc1nc2ccc(NC(=O)c3cc(Br)c[nH]3)cc2s1`, the EC50 in data set [1] came out at 27.9 µM; in data set [2] it was 41.3 µM.
Regarding `CC(=O)C(=O)Nc1ccc2nc(NC(=O)c3cc4ccccc4[nH]3)sc2c1`, the EC50 in data set [1] and in data set [2] was more than 50 µM each time.
Regarding `CCOC(=O)C(=O)Nc1ccc2nc(NC(=O)c3cc4cc(CC)ccc4[nH]3)sc2c1`, the EC50 was found to be 20.6 µM in data set [1] and 25.3 µM in data set [2].
With `CCOC(=O)C(=O)Nc1nc2ccc(NC(=O)c3ccccc3)cc2s1`, the EC50 in data set [1] was 9.73 µM; in data set [2], more than 50 µM.
Regarding `CCOC(=O)C(=O)Nc1ccc2nc(NC(=O)c3cc(Br)c(Br)[nH]3)sc2c1`, the inhibition entry in data set [3] was “Active”. Besides, the figures for the concentration giving a half-maximal response (EC50) in data set [1] and in data set [2] were 2.41 µM and more than 50 µM, respectively.
Regarding `CCOC(=O)C(=O)Nc1nc2ccc(NC(=O)c3cc(Br)c(Br)[nH]3)cc2s1`, the EC50 in data set [1] was found to be 3.59 µM; in data set [2] it was 10.1 µM.
As to `COc1ccc2[nH]c(C(=O)Nc3nc4ccc(NC(=O)C(=O)c5ccccc5)cc4s3)cc2c1`, the EC50 in data set [1] and in data set [2] was more than 50 µM in each case.
As to `CCOC(=O)C(=O)Nc1ccc2nc(NC(=O)c3cc4cc(OC)ccc4[nH]3)sc2c1`, the inhibition result in data set [4], in data set [5], in data set [7] and in data set [8] was “Active” each time. In data set [6], the “inhibition (INH)” value is listed as “Not Active”. Besides, the EC50 was determined as 0.86 µM in data set [1] and 7.03 µM in data set [2].
As to `Cc1ccc2[nH]c(C(=O)Nc3nc4ccc(NC(=O)C(=O)c5ccccc5)cc4s3)cc2c1`, the EC50 in data set [1] and in data set [2] was more than 50 µM throughout.
`CCOC(=O)C(=O)Nc1ccc2nc(NC(=O)c3cc4cc(C)ccc4[nH]3)sc2c1`: the results for the EC50 in data set [1] and in data set [2] were 2.81 µM and 10.1 µM, respectively.
Turning to `CCOC(=O)C(=O)Nc1ccc2nc(NC(=O)c3cc4ccccc4[nH]3)sc2c1`, the figures for the EC50 in data set [1] and in data set [2] were 5.41 µM and 8.99 µM, respectively.
